Kir21 block: inhibitors of mouse Kir2.1 inward-rectifier potassium channel. HEK293-Kir2.1, FluxOR thallium flux fluorescence; stronger effect = lower value. B-score at 10 µM. hit rate 0.85% among 310,000. AID 1672, 2009;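 active = fluorescence ratio B-score at or below minus 3 SD of library scores, with starting-brightness B-score within 2 SD, cut at about -4.2 in these data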;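 also: channel flux triggered by added potassium and thallium sulfate stimulus; B-score of peak minus minimum fluorescence over baseline after thallium stimulus; more negative B-score means stronger Kir2.1 block with less thallium influx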
hERG rescue: hERG rescue from dofetilide block, primary screen, cell-based, CHO-hERG, FluxOR thallium flux, dofetilide IC70; dofetilide IC70 present; activation (rescue from dofetilide block), less the hit threshold, % at 10 µM; hit rate 0.51% among 310,000;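 active = activation above the mean of controls blocked by dofetilide plus 5 SD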;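 also: thallium influx through hERG after potassium depolarization seen as dye fluorescence rise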
KCNK3 block: human KCNK3 channel inhibitors, primary screen, CHO cells, FluxOR thallium flux, B-score; Potassium channel subfamily K member 3 (Homo sapiens), O14649; FluxOR fluorescence; stronger effect = lower value; B-score at 10 µM; hit rate 0.84% among 340,000;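 active = B-score under library mean minus 4 SD, starting fluorescence ratio at most library mean plus 5 SD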;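 also: more negative B-score means stronger inhibition of thallium flux through KCNK3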
KCNQ1 pot: potentiators or activators of KCNQ1 channel, primary screen, cell-based, thallium flux, high-throughput | Potassium voltage-gated channel subfamily KQT member 1 (Homo sapiens), P51787 | CHO-K1 KCNQ1, thallium flux FluxOR fluorescence; stronger effect = higher value | B-score at 10 µM | hit rate 0.35% among 310,000 | AID 2648, 2010;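 active = fluorescence ratio B-score, a plate-corrected score, at least three library SD, with initial intensity B-score within 5 SD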
Target sequence (P51787 whole entry, looked up): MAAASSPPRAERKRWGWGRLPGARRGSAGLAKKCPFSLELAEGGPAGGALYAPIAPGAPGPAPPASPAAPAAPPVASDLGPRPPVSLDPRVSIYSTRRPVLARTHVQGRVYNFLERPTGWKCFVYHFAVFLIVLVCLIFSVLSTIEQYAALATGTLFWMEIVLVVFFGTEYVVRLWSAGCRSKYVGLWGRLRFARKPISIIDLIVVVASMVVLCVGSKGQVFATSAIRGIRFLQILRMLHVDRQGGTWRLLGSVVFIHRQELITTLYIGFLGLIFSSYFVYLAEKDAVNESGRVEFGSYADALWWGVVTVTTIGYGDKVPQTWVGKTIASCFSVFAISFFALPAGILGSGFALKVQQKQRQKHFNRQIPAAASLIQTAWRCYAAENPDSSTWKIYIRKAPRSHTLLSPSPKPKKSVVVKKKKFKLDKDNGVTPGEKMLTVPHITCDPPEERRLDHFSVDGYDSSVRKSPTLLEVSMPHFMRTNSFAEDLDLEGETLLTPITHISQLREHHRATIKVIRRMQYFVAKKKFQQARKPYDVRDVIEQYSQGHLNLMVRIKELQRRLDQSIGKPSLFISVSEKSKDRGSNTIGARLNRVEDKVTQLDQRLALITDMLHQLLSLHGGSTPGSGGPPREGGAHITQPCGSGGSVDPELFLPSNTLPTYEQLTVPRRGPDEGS
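System: Stable KCNQ1 CHO-K1 line | Incubation: 90 min dye loading and 20 min compound exposure, both at room temperature | Measure: Ratio B score | Medium: Assay buffer for compound exposure, DMSO matched across wells | Compound dosing: Single-concentration screen | Probe or stimulus: K+/Tl+ depolarizing stimulus | Measured by: Kinetic FluxOR fluorescence, 10 s baseline plus 110 s post-stimulus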
KCNQ1 inh: inhibitors of human KCNQ1 channel, primary screen, cell-based, thallium flux, high-throughput; Potassium voltage-gated channel subfamily KQT member 1 (Homo sapiens), P51787; AID 2642, 2010; hit rate 1.3% among 310,000; B-score at 10 µM; CHO-K1 KCNQ1, FluxOR thallium flux fluorescence; stronger effect = higher value;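 active = compounds whose thallium flux B-score, printed positive for inhibition, exceeds three library SD while starting fluorescence stays within three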;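 also: channel opened by potassium depolarization with thallium stimulus after 20 min compound exposure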
KCNK9 block: KCNK9 potassium channel inhibitors, primary screen, HEK293 cells, thallium flux; AID 488922, 2010; B-score at 10 µM; FluxOR thallium flux fluorescence; stronger effect = lower value; hit rate 1.2% among 310,000; Potassium channel subfamily K member 9 (Homo sapiens), Q9NPC2;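 active = ratio B-score over 3 SD below the library mean, with starting fluorescence within 5 SD of its mean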;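 also: negative B-score means less thallium flux so channel inhibition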
KCNK9 inh conf: KCNK9 potassium channel inhibitors, confirmation, HEK293 cells, thallium flux, duplicate; inhibition, % at 10 µM; shares compounds with KCNK9 block; hit rate 43% among 4,900; FluxOR thallium flux fluorescence;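 active = thallium signal inhibited by more than 5 SD of the compound-free buffer control wells, on both duplicate plates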
Kir2-1 spec: mouse Kir2.1 channel inhibition, confirmation, selectivity assay for KCNK9 modulator project, cell-based, HEK293, thallium flux; shares compounds with KCNK9 block; Kir2.1 cells, FluxOR thallium flux fluorescence; inhibition, % at 10 µM; hit rate 4% among 4,900; AID 492993, 2010;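 active = thallium signal drop more than 5 SD beyond the mean of the no-compound control wells, seen in both duplicate plates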;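 also: signal is fluorescence rise after thallium addition divided by baseline fluorescence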
KCNK9 uninduced: thallium flux in non-induced HEK293 cells, confirmation, counter-screen for KCNK9 inhibitor project, cell-based, second counter screen, non-induced KCNK9-HEK293; shares compounds with KCNK9 block; FluxOR thallium flux; inhibition, % at 10 µM; hit rate 40% among 4,900; AID 492997, 2010;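 active = thallium signal drop beyond 5 SD of the untreated control mean, on both duplicate plates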
KCNK3 confirm: retest of human KCNK3 channel inhibitors, confirmation, CHO cells, FluxOR thallium flux, triplicate. shares compounds with KCNK3 block. FluxOR fluorescence; 0% buffer, 100% carvedilol maximal block. ratio percent of control, % at 10 µM. hit rate 99% among 2,400. AID 651638, 2012;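 active = ratio percent of control, averaged over triplicates, above buffer control mean plus 5 SD, cut at about 64% in these data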;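 also: ratio is the fluorescence rise from min to max over baseline after thallium stimulus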
KCNK3 uninduced: thallium flux inhibition in non-induced cells, primary screen, counter-screen for KCNK3 inhibitor project, cell-based, non-induced KCNK3 line, FluxOR thallium, triplicate; non-induced KCNK3 parental cells; stronger effect = lower value; hit rate 40% among 2,400; thallium flux ratio (lower = more inhibition) at 10 µM; shares compounds with KCNK3 block;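 active = thallium flux ratio, averaged over three wells, more than 5 SD below the buffer control mean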;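 also: host cells are CHO cells without KCNK3 induction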
Of the large screens only hits and unclear results are named; the others gave an inactive call (follow-up assays come after a bar, where shown). Compounds with a hit are over-represented: about 3.8% of the library has one in this group of screens.

CCC(C)c1ccc(NC(=O)COc2c(F)c(F)c(C(F)(F)F)c(F)c2F)cc1 (stereo not drawn)	none | KCNK9 inh conf inactive | Kir2-1 spec inactive | KCNK9 uninduced inactive
Cc1cccc2cc(CN(Cc3cccs3)Cc3nnnn3Cc3ccccc3)c(=O)[nH]c12	KCNK3 block -11, KCNK9 block -13 | KCNK9 inh conf 29% | Kir2-1 spec inactive | KCNK9 uninduced 28% | KCNK3 confirm 88 | KCNK3 uninduced inactive
O=c1c2ccccc2nc(SCc2ccccc2)n1Cc1ccco1	KCNK3 block -10.9, KCNK9 block -11.8 | KCNK9 inh conf 61.5% | Kir2-1 spec inactive | KCNK9 uninduced 43.0% | KCNK3 confirm 104.0 | KCNK3 uninduced inactive
Cc1cc(=O)oc2c3c(cc(OCC(=O)NCC4CCC(C(=O)O)CC4)c12)OC(C)(C)CC3 (stereo not drawn)	none
CN(CC(=O)Nc1cccc(F)c1)CC(=O)NC(c1ccccc1)c1ccccc1	none (no result: Kir21 block, hERG rescue, KCNQ1 pot, KCNQ1 inh, KCNK9 block)
Cc1ccc(S(=O)(=O)N2CCOc3ccccc32)c(C)c1NS(C)(=O)=O	none
CC(C)CNC(=O)c1oc2ccccc2c1COc1ccccc1	none | KCNK9 inh conf inactive | Kir2-1 spec inactive | KCNK9 uninduced inactive
COc1ccccc1OCCCn1c(=O)oc2ccc(C)cc21	none
CC(C)(C)c1ccc(/C=C/C(=O)N2CCc3ccccc3C2)cc1	KCNK3 block -11.3, KCNQ1 inh 13 | KCNK9 inh conf inactive | Kir2-1 spec inactive | KCNK9 uninduced 26.5% | KCNK3 confirm 124.3 | KCNK3 uninduced 0.153
CCOC(=O)c1c(CSC(=N)N)n(-c2ccc(C)cc2)c2cc(Br)c(OC(C)=O)cc12	Kir21 block -14.8, KCNK3 block -11.8, KCNQ1 inh 6, KCNK9 block -8.7 | KCNK9 inh conf inactive | Kir2-1 spec inactive | KCNK9 uninduced inactive | KCNK3 confirm 129.3 | KCNK3 uninduced 0.153
Cc1ccc(C)c(C(=O)CC2(O)C(=O)N(C)c3ccccc32)c1 (stereo not drawn)	none
CC(C)/C=C/C(=O)N1CCCC(N2CCN(c3ccccc3F)CC2)C1 (stereo not drawn)	none | KCNK9 inh conf inactive | Kir2-1 spec inactive | KCNK9 uninduced inactive
CCOC(=O)c1sc(-c2ccccc2)cc1NC(=O)CSc1nnnn1C	KCNK3 block -12, KCNK9 block -11 | KCNK9 inh conf 52% | Kir2-1 spec inactive | KCNK9 uninduced 34% | KCNK3 confirm 87 | KCNK3 uninduced inactive
COC(=O)c1ccsc1NC(=O)CN1CCN(c2ccc(F)cc2)CC1	KCNK9 block -11.1 | KCNK9 inh conf inactive | Kir2-1 spec inactive | KCNK9 uninduced 28.0% | KCNK3 confirm 105.0 | KCNK3 uninduced inactive
COc1ccc(C(=O)NC(=S)Nc2ccc(CN3CCOCC3)cc2)cc1Br	none | KCNK9 inh conf inactive | Kir2-1 spec inactive | KCNK9 uninduced inactive
CCCCCCCCNS(=O)(=O)CCNC1CC1	none (no result: Kir21 block, hERG rescue, KCNQ1 pot, KCNQ1 inh, KCNK9 block)
COC(=O)[C@H](CCSC)NC(=O)N1CCN(c2cccc(C(F)(F)F)c2)CC1	KCNK9 block -8.77 | KCNK9 inh conf 57.5% | Kir2-1 spec inactive | KCNK9 uninduced inactive | KCNK3 confirm 84.3 | KCNK3 uninduced inactive
CC(NC(=O)c1cc2cc(Br)ccc2oc1=N)c1ccccc1 (stereo not drawn)	none | KCNK9 inh conf inactive | Kir2-1 spec inactive | KCNK9 uninduced inactive
Fc1ccc(-c2csc3ncnc(N4CCN(c5ccccc5)CC4)c23)cc1	KCNK3 block -10.1, KCNK9 block -13.3 | KCNK9 inh conf inactive | Kir2-1 spec inactive | KCNK9 uninduced 29.5% | KCNK3 confirm 117.0 | KCNK3 uninduced inactive
CC1(C)Cc2cccc(C(=O)Nc3ccc(Cl)cc3)c2O1	KCNK3 block -11.9, KCNK9 block -10.5 | KCNK9 inh conf 46.5% | Kir2-1 spec inactive | KCNK9 uninduced inactive | KCNK3 confirm 89.0 | KCNK3 uninduced 0.157
O=C(/C=C/Nc1ccccc1C(F)(F)F)c1ccco1	KCNK3 block -9.12, KCNK9 block -8.8 | KCNK9 inh conf inactive | Kir2-1 spec inactive | KCNK9 uninduced inactive | KCNK3 confirm 90.3 | KCNK3 uninduced inactive
COc1ccc(OC)c(NC(=O)CCN2CC(C)CC(C)C2)c1 (stereo not drawn)	none
CCOC(=O)c1ccc(NCC(O)COc2ccccc2)cc1 (stereo not drawn)	none
CCN(C(=O)CSc1nc2n[nH]c(C)c2c(=N)n1-c1ccc(Cl)c(C)c1)c1cccc(C)c1	KCNK3 block -12, KCNK9 block -21.2 | KCNK9 inh conf 68.5% | Kir2-1 spec inactive | KCNK9 uninduced 40.0% | KCNK3 confirm 96.7 | KCNK3 uninduced 0.13
Cn1c(CCCOc2ccc(Cl)cc2Cl)nnc1SCC(=O)Nc1ccc(F)c(Cl)c1	none | KCNK9 inh conf inactive | Kir2-1 spec inactive | KCNK9 uninduced inactive
CCOC(=O)c1sc2nc(CC(=O)OC)nc(N3CCN(c4ccc(OC)cc4)CC3)c2c1C	none | KCNK9 inh conf inactive | Kir2-1 spec inactive | KCNK9 uninduced inactive
Cc1ccccc1Nc1nc(Nc2ccccc2C)nc(SC2=NCCS2)n1	KCNK3 block -13, KCNK9 block -9.9 | KCNK9 inh conf 37% | Kir2-1 spec inactive | KCNK9 uninduced 26% | KCNK3 confirm 124 | KCNK3 uninduced 0.12
CCc1ccc(NC(=O)CN(N=Nc2nonc2C)c2nonc2C)cc1	KCNK3 block -11.4, KCNK9 block -8.99 | KCNK9 inh conf 64.0% | Kir2-1 spec inactive | KCNK9 uninduced 33.5% | KCNK3 confirm 115.3 | KCNK3 uninduced inactive
CC(C)CCNC(=O)c1onc(CSc2ccc(F)c(F)c2)c1C(=O)NCCC(C)C	none | KCNK9 inh conf inactive | Kir2-1 spec inactive | KCNK9 uninduced inactive
COc1cccc(OCCn2cc(C(=O)c3ccco3)c3ccccc32)c1	KCNK3 block -11.5, KCNK9 block -15.3 | KCNK9 inh conf 51.5% | Kir2-1 spec inactive | KCNK9 uninduced inactive | KCNK3 confirm 118.7 | KCNK3 uninduced 0.14
CC(C1CC1)N(Cc1ccccc1)C(=S)Nc1cccc(C(F)(F)F)c1 (stereo not drawn)	KCNK3 block -9.15, KCNK9 block -13 | KCNK9 inh conf 56.5% | Kir2-1 spec inactive | KCNK9 uninduced 39.0% | KCNK3 confirm 124.7 | KCNK3 uninduced inactive
